Rows were chosen to be rich in hits. Some 3.7% of all compounds tested hit in one or more screens of this group.
KCNQ1 inh: human KCNQ1 channel inhibition. P51787. CHO-K1 KCNQ1, FluxOR thallium flux fluorescence; stronger effect = higher value. B-score at 10 µM. 1.3% of 310,000 active. AID 2642;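 active = compounds whose thallium flux B-score, printed positive for inhibition, exceeds three library SD while starting fluorescence stays within three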;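 note: channel opened by potassium depolarization with thallium stimulus after 20 min compound exposure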
Target sequence (P51787 whole entry, looked up): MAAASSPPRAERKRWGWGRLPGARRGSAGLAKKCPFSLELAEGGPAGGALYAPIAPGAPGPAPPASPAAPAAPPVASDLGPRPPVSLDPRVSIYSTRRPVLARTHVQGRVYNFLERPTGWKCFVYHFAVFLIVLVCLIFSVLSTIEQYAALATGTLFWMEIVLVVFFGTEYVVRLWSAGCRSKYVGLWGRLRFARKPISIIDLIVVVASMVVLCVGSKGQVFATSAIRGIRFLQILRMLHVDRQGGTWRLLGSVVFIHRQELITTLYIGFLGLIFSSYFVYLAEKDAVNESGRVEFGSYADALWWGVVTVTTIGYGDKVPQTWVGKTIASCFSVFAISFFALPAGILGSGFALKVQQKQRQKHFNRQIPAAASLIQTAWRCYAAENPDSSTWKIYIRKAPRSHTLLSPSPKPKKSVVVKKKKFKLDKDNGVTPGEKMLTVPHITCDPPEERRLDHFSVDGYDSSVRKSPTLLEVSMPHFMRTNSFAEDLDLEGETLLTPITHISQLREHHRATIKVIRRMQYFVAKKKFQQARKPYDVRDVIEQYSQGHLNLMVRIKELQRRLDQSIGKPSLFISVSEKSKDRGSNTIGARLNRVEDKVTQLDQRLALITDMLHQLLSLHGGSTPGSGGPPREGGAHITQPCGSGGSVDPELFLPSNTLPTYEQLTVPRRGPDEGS
Kir21 block: Kir2.1 (mouse) channel inhibition; P35561; HEK293-Kir2.1, FluxOR thallium flux fluorescence; stronger effect = lower value; AID 1672; 0.85% of 310,000 active; B-score at 10 µM;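 active = fluorescence ratio B-score at or below minus 3 SD of library scores, with starting-brightness B-score within 2 SD, cut at about -4.2 in these data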;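 note: channel flux triggered by added potassium and thallium sulfate stimulus; B-score of peak minus minimum fluorescence over baseline after thallium stimulus; more negative B-score means stronger Kir2.1 block with less thallium influx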
KCNQ1 pot: potentiates or activates the human KCNQ1 potassium channel. P51787. CHO-K1 KCNQ1, thallium flux FluxOR fluorescence; stronger effect = higher value. B-score at 10 µM. 0.35% of 310,000 active. AID 2648;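 active = fluorescence ratio B-score, a plate-corrected score, at least three library SD, with initial intensity B-score within 5 SD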
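Medium – assay buffer, equal DMSO in all wells · Material – CHO-K1 cell line with stable KCNQ1 potassium channel expression · Signal – kinetic FluxOR thallium fluorescence, 10-s 1-Hz baseline, 110-s post-stimulus read · Compound – single concentration per compound, DMSO matched to controls · Schedule – 37 °C overnight plating, 90-min dark dye load, 20-min compound pretreatment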
hERG rescue: shields human hERG channel from block by proarrhythmic agents. Q12809. CHO-hERG, FluxOR thallium flux, dofetilide IC70 present. activation (rescue from dofetilide block), less the hit threshold, % at 10 µM. 0.51% of 310,000 active. AID 1511;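 active = activation above the mean of controls blocked by dofetilide plus 5 SD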;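 note: thallium influx through hERG after potassium depolarization seen as dye fluorescence rise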
KCNK9 block: inhibitors of human KCNK9 two-pore domain potassium channel; 1.2% of 310,000 active; Q9NPC2; B-score at 10 µM; HEK293 KCNK9, FluxOR thallium flux fluorescence; stronger effect = lower value;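 active = ratio B-score over 3 SD below the library mean, with starting fluorescence within 5 SD of its mean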;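 note: negative B-score means less thallium flux so channel inhibition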
KCNK3 block: human KCNK3 channel inhibition, primary screen; O14649; CHO-KCNK3 thallium flux, FluxOR fluorescence; stronger effect = lower value; B-score at 10 µM; 0.84% of 340,000 active; AID 602410;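 active = B-score under library mean minus 4 SD, starting fluorescence ratio at most library mean plus 5 SD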;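 note: more negative B-score means stronger inhibition of thallium flux through KCNK3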
KCNK9 block conf: confirmation of human KCNK9 potassium channel inhibitors. shares compounds with KCNK9 block. HEK293 KCNK9 cells, FluxOR thallium flux fluorescence. inhibition, % at 10 µM. 43% of 4,900 active;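 active = thallium signal inhibited by more than 5 SD of the compound-free buffer control wells, on both duplicate plates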;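 note: 0% = assay buffer control wells without compound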
Kir21 sel: tests whether KCNK9 modulators also affect mouse Kir2.1; AID 492993; 4% of 4,900 active; Kir2.1 cells, FluxOR thallium flux fluorescence; shares compounds with KCNK9 block; inhibition, % at 10 µM;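 active = thallium signal drop more than 5 SD beyond the mean of the no-compound control wells, seen in both duplicate plates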;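 note: signal is fluorescence rise after thallium addition divided by baseline fluorescence; plate controls were assay buffer only for no effect and full block by chlorpromazine control for full effect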
KCNK9 uninduced: second counter-screen for KCNK9 modulators: effect in non-induced cells | 40% of 4,900 active | shares compounds with KCNK9 block | AID 492997 | inhibition, % at 10 µM | non-induced KCNK9-HEK293, FluxOR thallium flux;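 active = thallium signal drop beyond 5 SD of the untreated control mean, on both duplicate plates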;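 note: plate controls were buffer only IC0 wells for no effect and SID17386958 at its maximal inhibitory level for full effect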
* = called active by the depositor; i = inactive; . = no result shown.

SMILES | KCNQ1 inh | Kir21 block | KCNQ1 pot | hERG rescue | KCNK9 block | KCNK3 block | KCNK9 block conf | Kir21 sel | KCNK9 uninduced
CCC(C)c1ccc(NC(=O)COc2c(F)c(F)c(C(F)(F)F)c(F)c2F)cc1 (stereo unspecified) | i | 1.3 | i | -17 | i | i | i | i | i
NC(=O)c1cc(S(=O)(=O)NCCc2ccc(S(N)(=O)=O)cc2)cs1 | i | 1 | i | -6 | i | i | . | . | .
Cc1ccc(C(=O)NC(=S)N2CCN(c3ccccc3F)CC2)cc1 | i | -0.12 | i | -9 | i | i | . | . | .
Cc1ccc(CNC(=O)C2CCCN(c3ncnc4c3nc3n4CCCCC3)C2)cc1 (stereo unspecified) | i | 1 | i | -15 | i | i | . | . | .
C=C(CN(C)C)C(=O)c1cc(OC)c(OC)cc1OC | . | . | . | . | . | i | . | . | .
CSc1nc2sc3c(c2c(=O)n1CC(C)C)CC(C)(C)OC3 | i | -0.51 | i | -3 | i | i | . | . | .
CC(=O)NNC(=S)NC(=O)c1cccc([N+](=O)[O-])c1 | i | 0.48 | i | -6 | i | i | . | . | .
N#CCC(=O)N/N=C/c1cn(Cc2ccccc2C#N)c2ccccc12 | i | 0 | i | 1 | i | i | . | . | .
Cc1ccc(/C=N/NC(=O)NC23CC4CC(CC(C4)C2)C3)o1 | i | -0.05 | i | -12 | i | i | . | . | .
CCC(C)C(NC(=O)CCC(=O)OCC(=O)[C@@]1(O)CCC2[C@@H]3CCC4=CC(=O)C=C[C@]4(C)C3[C@@H](O)C[C@@]21C)C(=O)O (stereo partly specified) | i | 0.13 | i | -2 | i | i | . | . | .
COc1ccc(N(Cc2cc3cccc(C)c3[nH]c2=O)S(=O)(=O)c2ccc(OC)cc2)cc1 | i | 0.53 | i | -4 | i | i | . | . | .
COc1ccc(NC(=O)COC(=O)CCC2CCCC2)c(OC)c1 | . | . | . | . | . | i | . | . | .
O=C(N/N=C\c1ccc(Cl)cc1)c1sccc1-n1cccc1 | i | 0.73 | i | -12 | i | i | . | . | .
CSc1nnc(Cc2sc(-c3ccccc3)nc2-c2ccccc2)o1 | i | 0.11 | i | -8 | -8.1* | i | i | i | 25%*
CCN(CC(=O)NCc1ccc(Cl)cc1)C(=O)c1ccc(S(=O)(=O)NCc2ccco2)cc1 | i | 0.01 | i | -9 | i | i | . | . | .
CCCCNC(=O)c1cc2nc3c(c(C(F)(F)F)n2n1)CCc1ccccc1-3 | i | -0.46 | i | -1 | i | i | . | . | .
COCCN1C(=O)/C(=C/c2ccc(OCc3ccc(C(=O)O)cc3)c(OC)c2)SC1=Nc1ccccc1 | i | 2.5 | i | -33 | i | i | i | i | i
CCC1=NN(C(=O)COc2ccccc2)C(O)(c2ccc(Br)cc2)C1 (stereo unspecified) | i | -3.2 | i | -4 | -17* | i | 52%* | i | 35%*
C=C(C)Cn1c(CCNC(=O)CC)nc2ccccc21 | i | -1.1 | i | -13 | i | i | . | . | .
CCOC(=O)[C@H]1[C@H]2COc3ccccc3[C@@H]2N2C(=O)c3ccc(C)cc3NC(=O)[C@@]12C | . | . | . | . | . | i | . | . | .
CC1CN(S(=O)(=O)c2cccc(C(=O)N(CCc3ccccc3)Cc3ccccc3)c2)CC(C)O1 (stereo unspecified) | i | 0.79 | i | -8 | i | i | i | i | i
COc1ccc(OCC(O)CN2CCc3ccccc3C2)cc1 (stereo unspecified) | i | 2.3 | i | -2 | i | i | . | . | .
O=[N+]([O-])c1ccc(S(=O)(=O)N2CCN(Cc3ccco3)CC2)cc1 | i | 0.12 | i | -2 | i | i | . | . | .
COc1ccc(NC(=O)c2ccc(S(=O)(=O)C(F)F)cc2)c(OC)c1 | i | 0.2 | i | -3 | i | i | . | . | .
CCc1ccccc1N(C)S(=O)(=O)c1ccc2[nH]cc(C(=O)N3CCc4ccccc43)c(=O)c2c1 | i | 0.28 | i | -12 | -9.3* | i | i | i | 26%*
SMILES | KCNQ1 inh | Kir21 block | KCNQ1 pot | hERG rescue | KCNK9 block | KCNK3 block | KCNK9 block conf | Kir21 sel | KCNK9 uninduced
O=C(CN1CCN(c2ccccc2)CC1)Nc1ccc2c(c1)CCC2 | i | 0.76 | i | -10 | i | i | i | i | i
CCN(CC)c1ccc(S(=O)(=O)N2CCOCC2)cc1NC(=O)CN1CCc2ccccc2C1 | i | 1.2 | i | -3 | -10* | i | 51%* | i | i
CN(C)CCCN(C(=O)c1ccc(S(=O)(=O)N2CCOCC2)cc1)c1nc2ccc(F)cc2s1 | i | -0.58 | i | -8 | i | i | . | . | .
CCOc1ccc(C(=O)NCC(=O)NNC(=O)CN(C)S(=O)(=O)c2ccc(Cl)cc2)cc1 | i | -0.54 | i | -11 | i | i | . | . | .
CCOc1ccc(S(=O)(=O)N2CCN(Cc3ccc4c(c3)OCO4)CC2)cc1Cl | i | -0.09 | i | -5 | i | i | i | i | i
CCOC(=O)c1[nH]c(C)c(CN(C(C)=O)c2ccc(OCC)cc2)c1C | i | 0.24 | i | -1 | i | i | . | . | .
Cc1cc(C(=O)COC(=O)C2CCN(C(=O)c3ccc(Cl)cc3)CC2)c(C)n1CC1CCCO1 (stereo unspecified) | i | -0.2 | i | -15 | i | i | i | i | i
CC1(C(=O)O)CCC(C(=O)NNC(=O)c2ccccc2Cl)C1(C)C (stereo unspecified) | i | -0.28 | i | -4 | i | i | . | . | .
COc1ccc(NC(=O)COC(=O)c2cc3c(s2)CCC3)cc1 | . | . | . | . | . | i | . | . | .
CCc1ccc(CNC(=O)C2CCC(=O)N(CCc3ccc(Cl)cc3)C2)nc1 (stereo unspecified) | i | -0.82 | i | -9 | i | i | . | . | .
CCCCn1c(NS(=O)(=O)c2ccccc2)c(S(=O)(=O)c2ccc(C)cc2)c2nc3ccccc3nc21 | i | -0.38 | i | -1 | i | i | . | . | .
CCOc1ccccc1C(=O)NCC(=O)N1CCN(Cc2ccc3c(c2)OCO3)CC1 | . | . | . | . | . | i | . | . | .
COc1ccc(C(=O)CC(=O)c2ccccc2)cc1 | i | -0.27 | i | -8 | i | i | . | . | .
COc1ccc(-c2noc(CN3CCC(Cc4ccccc4)CC3)n2)cc1 | i | 0.63 | i | -10 | i | i | i | i | i
CC[C@H](C)C(N)c1cn(C(CCCN=C(N)N)C(=O)N2CCNCC2)nn1 (stereo partly specified) | . | . | . | . | . | i | . | . | .

Source: PubChem BioAssay (Johns Hopkins Ion Channel Center)
